Experiment [1] can be described thus: Inhibition of Platelet-derived growth factor receptor.
A short description of experiment [2]: Binding affinity for recombinant Lck/Yes-related tyrosine kinase expressed in insect cells.
For experiment [3], the target named is Tyrosine-protein kinase SYK (Homo sapiens, UniProt P43405). Kind of experiment: Inhibition of Syk protein tyrosine kinase.
For experiment [4], the target named is Tyrosine-protein kinase Fyn (Homo sapiens, UniProt P06241). Kind of experiment: Inhibition of Fyn protein kinase.
Tyrosine-protein kinase Fyn, sequence (P06241 whole entry): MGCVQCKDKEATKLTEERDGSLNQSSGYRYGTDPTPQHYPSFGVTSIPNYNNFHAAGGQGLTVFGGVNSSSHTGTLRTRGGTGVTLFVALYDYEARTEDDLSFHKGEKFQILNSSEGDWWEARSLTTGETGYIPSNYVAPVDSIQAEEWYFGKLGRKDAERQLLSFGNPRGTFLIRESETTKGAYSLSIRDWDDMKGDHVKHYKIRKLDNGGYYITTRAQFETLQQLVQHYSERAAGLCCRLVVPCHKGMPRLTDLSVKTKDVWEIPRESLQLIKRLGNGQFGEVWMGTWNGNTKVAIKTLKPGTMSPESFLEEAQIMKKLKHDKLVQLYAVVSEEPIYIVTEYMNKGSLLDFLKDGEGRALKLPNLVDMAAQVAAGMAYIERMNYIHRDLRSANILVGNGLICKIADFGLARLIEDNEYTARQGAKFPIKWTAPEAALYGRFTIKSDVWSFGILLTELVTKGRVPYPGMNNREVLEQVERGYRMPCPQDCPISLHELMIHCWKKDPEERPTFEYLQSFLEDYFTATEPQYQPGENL
Experiment [5] addresses T1, Inhibitor of nuclear factor kappa-B kinase subunit alpha (Homo sapiens, UniProt O15111).
T1 sequence (O15111 whole entry): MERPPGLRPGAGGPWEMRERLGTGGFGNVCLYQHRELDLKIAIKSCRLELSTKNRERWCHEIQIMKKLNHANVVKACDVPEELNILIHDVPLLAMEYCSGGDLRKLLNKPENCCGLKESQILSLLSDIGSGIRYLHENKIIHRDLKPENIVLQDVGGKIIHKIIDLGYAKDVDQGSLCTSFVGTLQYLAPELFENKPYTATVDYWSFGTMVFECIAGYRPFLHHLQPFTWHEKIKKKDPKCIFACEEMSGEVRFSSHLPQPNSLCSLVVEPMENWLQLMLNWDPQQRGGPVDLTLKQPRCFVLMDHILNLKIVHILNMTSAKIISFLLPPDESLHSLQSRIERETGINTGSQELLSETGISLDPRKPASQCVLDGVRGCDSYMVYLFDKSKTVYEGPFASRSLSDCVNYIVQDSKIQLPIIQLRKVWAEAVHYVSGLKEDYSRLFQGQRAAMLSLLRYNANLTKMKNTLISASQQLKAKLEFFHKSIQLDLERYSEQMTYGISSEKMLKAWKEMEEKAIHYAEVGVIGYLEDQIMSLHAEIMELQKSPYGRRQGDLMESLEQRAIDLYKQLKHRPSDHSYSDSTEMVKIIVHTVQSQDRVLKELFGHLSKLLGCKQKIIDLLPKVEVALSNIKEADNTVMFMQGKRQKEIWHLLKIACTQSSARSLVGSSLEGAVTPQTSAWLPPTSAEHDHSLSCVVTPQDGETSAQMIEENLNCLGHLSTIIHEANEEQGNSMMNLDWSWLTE
In words: Inhibition of I kappa-B kinase alpha.

Experiment [6] concerns the target Tyrosine-protein kinase Fgr (Homo sapiens, UniProt P09769). Kind of experiment: Inhibition of Fgr protein kinase.
Experiment [7] in a line: Inhibition of p56 Lck tyrosine kinase. A digest of the protocol:
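His-tagged recombinant Lck made in insect cells by baculovirus and purified on nickel affinity resin. Kinase buffer is 20 mM MOPS pH 7 with 10 mM MgCl2, and the test compound is present. It is stopped after 10 min with TCA/pyrophosphate then BSA. Enolase is precipitated at 4 °C, filtered and counted by scintillation.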

A short description of experiment [8]: Inhibition of Blk kinase.
The target of experiment [9] is Tyrosine-protein kinase HCK (Homo sapiens, UniProt P08631). Kind of experiment: Inhibition of Hck kinase.
Tyrosine-protein kinase HCK, sequence (P08631 whole entry): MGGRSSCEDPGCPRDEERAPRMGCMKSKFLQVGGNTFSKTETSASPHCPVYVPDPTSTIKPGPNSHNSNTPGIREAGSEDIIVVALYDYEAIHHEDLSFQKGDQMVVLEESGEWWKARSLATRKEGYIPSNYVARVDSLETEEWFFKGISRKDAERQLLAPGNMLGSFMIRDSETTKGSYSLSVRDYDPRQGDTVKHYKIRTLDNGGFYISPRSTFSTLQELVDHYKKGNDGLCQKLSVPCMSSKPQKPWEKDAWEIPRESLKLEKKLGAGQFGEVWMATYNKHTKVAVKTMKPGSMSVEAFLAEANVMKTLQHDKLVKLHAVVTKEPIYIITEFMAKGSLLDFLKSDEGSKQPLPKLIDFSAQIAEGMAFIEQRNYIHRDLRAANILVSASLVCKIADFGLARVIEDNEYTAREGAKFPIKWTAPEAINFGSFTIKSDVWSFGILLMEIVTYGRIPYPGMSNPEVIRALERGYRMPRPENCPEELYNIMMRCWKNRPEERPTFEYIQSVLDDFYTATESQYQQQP
In experiment [10] the target is Tyrosine-protein kinase Lyn (Homo sapiens, UniProt P07948). In words: Inhibition of Lyn kinase.
Tyrosine-protein kinase Lyn, sequence (P07948 whole entry): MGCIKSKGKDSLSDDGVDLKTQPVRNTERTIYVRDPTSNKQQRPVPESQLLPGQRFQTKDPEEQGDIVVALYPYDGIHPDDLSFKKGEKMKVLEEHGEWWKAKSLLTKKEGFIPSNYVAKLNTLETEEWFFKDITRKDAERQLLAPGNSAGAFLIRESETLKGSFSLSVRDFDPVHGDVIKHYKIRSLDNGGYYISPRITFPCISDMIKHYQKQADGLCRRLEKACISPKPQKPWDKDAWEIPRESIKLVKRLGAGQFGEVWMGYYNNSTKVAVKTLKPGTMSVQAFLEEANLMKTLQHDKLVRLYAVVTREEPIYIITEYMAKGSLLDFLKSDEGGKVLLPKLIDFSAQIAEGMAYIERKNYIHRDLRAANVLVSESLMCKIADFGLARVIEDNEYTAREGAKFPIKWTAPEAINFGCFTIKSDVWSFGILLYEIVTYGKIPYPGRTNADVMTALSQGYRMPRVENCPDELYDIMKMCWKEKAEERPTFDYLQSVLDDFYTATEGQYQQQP
The next experiment concerns the target Protein kinase C (PKC). Kind of experiment: Inhibition of PKC kinase. In kind it is protein assay.
Experiment [11] addresses Tyrosine-protein kinase Yes (Homo sapiens, UniProt P07947). In words: Inhibition of Yes kinase.
The target of the next experiment is MAP kinase p38 (Homo sapiens, UniProt O15264+Q15759+Q16539+P53778). In words: Inhibition of p38 MAP-kinase. In kind it is protein assay.
The target of experiment [12] is T2, Tyrosine-protein kinase ZAP-70 (Homo sapiens, UniProt P43403).
T2 sequence (P43403 whole entry): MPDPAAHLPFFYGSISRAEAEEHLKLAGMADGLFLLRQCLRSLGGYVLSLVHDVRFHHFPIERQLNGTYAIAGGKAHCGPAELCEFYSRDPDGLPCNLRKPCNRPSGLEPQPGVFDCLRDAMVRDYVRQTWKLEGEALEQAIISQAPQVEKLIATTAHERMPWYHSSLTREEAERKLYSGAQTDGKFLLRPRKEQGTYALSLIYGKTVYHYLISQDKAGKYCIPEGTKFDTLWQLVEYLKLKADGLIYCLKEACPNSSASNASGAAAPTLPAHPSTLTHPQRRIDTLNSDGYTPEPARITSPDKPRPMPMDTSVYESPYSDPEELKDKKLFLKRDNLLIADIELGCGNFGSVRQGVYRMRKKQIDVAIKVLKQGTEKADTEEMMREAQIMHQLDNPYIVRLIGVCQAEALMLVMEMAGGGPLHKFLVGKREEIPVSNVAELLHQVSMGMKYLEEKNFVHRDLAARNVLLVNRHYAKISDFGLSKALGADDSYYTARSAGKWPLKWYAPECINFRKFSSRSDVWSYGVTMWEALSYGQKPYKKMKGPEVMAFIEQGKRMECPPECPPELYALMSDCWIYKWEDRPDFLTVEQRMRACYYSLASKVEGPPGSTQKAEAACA
In words: Inhibition of Zeta-chain (TCR) associated protein kinase 70 kDa (ZAP-70).

Experiment [13] is described as follows: Inhibition of Protein kinase A.
A short description of experiment [14]: Inhibition of Human PBL (T cell) proliferation. In kind it is functional. The essentials:
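Normal human peripheral blood T cells are added with test compound and anti-CD28 (E.3) antibody to wells precoated with anti-CD3 mAb (G19-4). After 3 days [3H]-thymidine is added, and after further incubation the cells are harvested and incorporation is counted by scintillation.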

For experiment [15], the target named is T3, Inhibitor of nuclear factor kappa-B kinase subunit beta (Homo sapiens, UniProt O14920).
T3 sequence (O14920 whole entry): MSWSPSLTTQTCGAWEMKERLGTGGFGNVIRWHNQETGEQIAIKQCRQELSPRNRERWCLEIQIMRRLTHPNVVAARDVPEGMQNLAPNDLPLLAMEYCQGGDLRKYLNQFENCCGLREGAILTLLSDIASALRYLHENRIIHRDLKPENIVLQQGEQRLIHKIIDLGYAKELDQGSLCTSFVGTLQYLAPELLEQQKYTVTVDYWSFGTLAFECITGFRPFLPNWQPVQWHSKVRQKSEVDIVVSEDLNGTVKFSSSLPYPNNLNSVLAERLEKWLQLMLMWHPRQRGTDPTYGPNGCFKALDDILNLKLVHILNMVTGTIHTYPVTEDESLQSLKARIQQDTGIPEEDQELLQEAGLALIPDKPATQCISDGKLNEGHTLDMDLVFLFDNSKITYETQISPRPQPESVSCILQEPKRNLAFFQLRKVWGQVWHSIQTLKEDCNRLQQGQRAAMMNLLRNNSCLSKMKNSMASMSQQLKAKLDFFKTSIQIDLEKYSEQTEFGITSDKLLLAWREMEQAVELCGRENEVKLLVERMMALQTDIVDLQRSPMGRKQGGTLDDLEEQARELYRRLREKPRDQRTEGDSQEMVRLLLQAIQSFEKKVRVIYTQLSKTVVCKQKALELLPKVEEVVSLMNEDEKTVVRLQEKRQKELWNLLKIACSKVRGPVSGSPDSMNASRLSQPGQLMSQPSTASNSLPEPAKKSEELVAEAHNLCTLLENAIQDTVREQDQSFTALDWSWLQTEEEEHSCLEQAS
Kind of experiment: Inhibition of I-kappa-B-kinase beta.

The target of experiment [16] is Receptor tyrosine-protein kinase erbB-2 (Homo sapiens, UniProt P04626). Kind of experiment: Inhibition of HER2 kinase.
Receptor tyrosine-protein kinase erbB-2, sequence (P04626 whole entry): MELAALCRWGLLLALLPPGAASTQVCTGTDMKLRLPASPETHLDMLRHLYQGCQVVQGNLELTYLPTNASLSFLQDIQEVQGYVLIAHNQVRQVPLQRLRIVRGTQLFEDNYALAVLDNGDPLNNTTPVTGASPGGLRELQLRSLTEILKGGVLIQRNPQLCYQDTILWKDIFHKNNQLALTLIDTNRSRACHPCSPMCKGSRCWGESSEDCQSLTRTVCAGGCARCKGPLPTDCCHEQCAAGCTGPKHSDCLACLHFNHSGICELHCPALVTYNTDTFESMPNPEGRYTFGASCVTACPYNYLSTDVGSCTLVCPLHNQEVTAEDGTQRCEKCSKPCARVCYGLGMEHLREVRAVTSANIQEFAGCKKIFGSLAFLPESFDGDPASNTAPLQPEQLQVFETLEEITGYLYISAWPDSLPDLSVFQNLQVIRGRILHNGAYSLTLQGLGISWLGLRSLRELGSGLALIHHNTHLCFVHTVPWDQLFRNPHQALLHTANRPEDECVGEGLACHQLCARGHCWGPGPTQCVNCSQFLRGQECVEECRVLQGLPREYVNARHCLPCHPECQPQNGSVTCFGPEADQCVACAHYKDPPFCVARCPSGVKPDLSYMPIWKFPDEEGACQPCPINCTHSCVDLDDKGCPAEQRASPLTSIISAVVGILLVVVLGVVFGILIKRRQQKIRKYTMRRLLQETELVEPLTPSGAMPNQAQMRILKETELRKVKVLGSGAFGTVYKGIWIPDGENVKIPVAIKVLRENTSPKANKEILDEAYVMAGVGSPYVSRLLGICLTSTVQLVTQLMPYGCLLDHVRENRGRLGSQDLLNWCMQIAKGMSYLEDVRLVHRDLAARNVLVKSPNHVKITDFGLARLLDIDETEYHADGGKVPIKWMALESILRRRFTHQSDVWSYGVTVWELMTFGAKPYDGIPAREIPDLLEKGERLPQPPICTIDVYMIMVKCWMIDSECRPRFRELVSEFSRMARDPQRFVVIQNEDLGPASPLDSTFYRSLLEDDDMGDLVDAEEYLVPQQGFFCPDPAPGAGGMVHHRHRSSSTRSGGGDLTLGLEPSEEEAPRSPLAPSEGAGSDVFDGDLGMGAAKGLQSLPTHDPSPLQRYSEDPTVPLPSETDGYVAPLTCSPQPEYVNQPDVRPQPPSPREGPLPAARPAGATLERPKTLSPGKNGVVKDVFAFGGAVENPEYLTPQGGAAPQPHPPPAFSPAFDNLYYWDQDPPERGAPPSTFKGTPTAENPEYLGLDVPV

“And” between values parts separate entries of the source, which are not always exact repeats. Equal entries are not always repeated.

Tyrosine-protein kinase Fgr, sequence (P09769 whole entry): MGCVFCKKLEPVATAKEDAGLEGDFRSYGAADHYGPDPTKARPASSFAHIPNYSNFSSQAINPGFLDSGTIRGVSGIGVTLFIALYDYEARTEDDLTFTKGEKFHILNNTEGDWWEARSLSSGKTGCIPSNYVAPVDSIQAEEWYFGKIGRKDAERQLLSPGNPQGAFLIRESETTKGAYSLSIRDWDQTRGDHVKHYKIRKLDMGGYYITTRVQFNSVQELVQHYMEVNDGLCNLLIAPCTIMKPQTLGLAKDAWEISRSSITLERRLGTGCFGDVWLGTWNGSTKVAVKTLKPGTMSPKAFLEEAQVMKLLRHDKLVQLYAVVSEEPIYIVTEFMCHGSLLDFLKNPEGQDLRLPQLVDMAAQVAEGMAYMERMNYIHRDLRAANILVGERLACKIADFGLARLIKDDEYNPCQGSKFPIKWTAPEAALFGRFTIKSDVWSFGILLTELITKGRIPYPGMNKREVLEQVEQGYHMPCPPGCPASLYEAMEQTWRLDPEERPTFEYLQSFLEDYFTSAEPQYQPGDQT
Tyrosine-protein kinase Yes, sequence (P07947 whole entry): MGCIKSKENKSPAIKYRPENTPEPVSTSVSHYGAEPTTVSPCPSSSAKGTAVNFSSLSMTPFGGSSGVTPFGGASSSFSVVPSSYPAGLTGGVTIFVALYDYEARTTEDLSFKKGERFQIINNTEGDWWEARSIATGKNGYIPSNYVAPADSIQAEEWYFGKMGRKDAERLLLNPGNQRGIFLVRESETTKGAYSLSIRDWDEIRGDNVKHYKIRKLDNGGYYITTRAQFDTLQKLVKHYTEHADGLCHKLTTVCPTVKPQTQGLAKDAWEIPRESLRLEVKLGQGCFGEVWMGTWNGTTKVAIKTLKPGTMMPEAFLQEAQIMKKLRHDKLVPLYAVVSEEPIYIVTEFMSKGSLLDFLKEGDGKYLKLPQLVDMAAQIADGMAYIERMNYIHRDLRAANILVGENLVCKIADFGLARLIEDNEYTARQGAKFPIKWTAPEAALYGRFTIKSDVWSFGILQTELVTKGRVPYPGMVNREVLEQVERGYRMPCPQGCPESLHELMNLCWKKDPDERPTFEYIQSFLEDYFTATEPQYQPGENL

For `Cc1cccc(Cl)c1Nc1nc2ccc(N3CCN[C@@H](C)C3)nc2n2cncc12`, the IC50 was greater than 1 µM in experiment [1]; greater than 10 µM in experiment [3]; 0.005 µM in [4]; greater than 10 µM in [5]; 0.0028 µM in experiment [6]; 0.004 µM in [7]. The IC50 is 0.027 µM in [8]; 0.023 µM in experiment [9]; 0.0005 µM in experiment [10]; greater than 10 µM against Protein kinase C (PKC); 0.0047 µM in experiment [11]; 0.38 µM against MAP kinase p38. The IC50 in experiment [12] is greater than 1 µM; in experiment [13], greater than 10 µM; in [14] it was 0.273 µM and > 0.1 µM; in experiment [15], greater than 10 µM; in experiment [16], greater than 1 µM. Besides, the Kd in [2] came to 0.00017 µM. Besides, the Ki in experiment [2] was 0.00055 µM.

The values are drawn from ChEMBL document CHEMBL1138736, “Imidazoquinoxaline Src-family kinase p56Lck inhibitors: SAR, QSAR, and the discovery of (S)-N-(2-chloro-6-methylphenyl)-2-(3-methyl-1-piperazinyl)imidazo- [1,5-a]pyrido[3,2-e]pyrazin-6-amine (BMS-279700) as a potent and orally active inhibitor with excellent in vivo antiinflammatory activity” (J Med Chem, 2004).
